Assays:
Assay type in all cases: cell-based
MCF-7 = experiment: Antiproliferative SRB assay, MCF-7; settings: Homo sapiens, MCF7, 72 h, read-out: MCF-7 IC50 (μM) ± SD
In short: (§1)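 Cells from ATCC, grown in RPMI-1640 with 10% heat-inactivated FBS and penicillin–streptomycin at 37 °C, 5% CO2. They were trypsinized and seeded 24 h before treatment. Test compound was given at 0.01, 0.1, 1, 10 and 100 μg mL−1 for 72 h beside untreated controls. Cells were fixed in 10% TCA (1 h, 4 °C), stained with 0.4% SRB (10 min, dark), rinsed in 1% acetic acid, dissolved in Tris–HCl, and read at 540 nm.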

HepG2 = experiment: Antiproliferative SRB assay, HepG2; settings: Homo sapiens, HepG2, 72 h, read-out: HepG2 IC50 (μM) ± SD
In short: as §1

HCT116 = experiment: Antiproliferative SRB assay, HCT116; settings: Homo sapiens, HCT-116, 72 h, read-out: HCT116 IC50 (μM) ± SD
In short: as §1

EA.hy926 = experiment: SRB assay on normal cells EA.hy926; settings: Homo sapiens, EA.hy 926, 72 h, read-out: EA.hy926 IC50 (μM) ± SD
In short: as §1

SMILES | IC50 (MCF-7) [µM] | IC50 (HepG2) [µM] | IC50 (HCT116) [µM] | IC50 (EA.hy926) [µM]
N#CCC(=O)NNc1nc(-c2ccccc2)cs1 [compound 7, 2-cyano-N′-(4-phenylthiazol-2-yl)acetohydrazide] | 10.3 | 9.9 | 6.5 | 11.6
O=C(NNc1nc(-c2ccccc2)cs1)c1cc2ccccc2oc1=O [6a, 2-Oxo-N′-(4-phenylthiazol-2-yl)-2H-chromene-3-carbohydrazide] | 72.9 | 36.5 | 82.5 | 31.9
COc1cccc2c1C(=O)c1c(O)c3c(c(O)c1C2=O)C[C@@](O)(C(=O)CO)C[C@@H]3O[C@H]1C[C@H](N)[C@H](O)[C@H](C)O1 [Doxorubicin, reference compound] | 2.1 | 1.6 | 1.9 | 1.7

Source: publication PMC11167341 (RSC Advances, 2024)
